Measured values reported in ChEMBL document CHEMBL5046302, “Identification and Evaluation of Brominated Carbazoles as a Novel Antibiotic Adjuvant Scaffold in MRSA” (2022).
Active and inactive are the calls of the source. The rule behind the calls is not given here.

What was measured:
Assay type in all cases: functional
Staphylococcus aureus [1] = assay: Potentiation of methicillin induced antibacterial activity against methicillin-resistant Staphylococcus aureus ATCC 43300 assessed as methicillin MIC at 50 uM after 18 hrs by CLSI protocol based broth microdilution assay
Staphylococcus aureus [2] = assay: Potentiation of cefoxitin induced antibacterial activity against methicillin-resistant Staphylococcus aureus ATCC 43300 assessed as cefoxitin MIC at 50 uM after 18 hrs by CLSI protocol based broth microdilution assay
Staphylococcus aureus [3] = assay: Potentiation of cefoxitin induced antibacterial activity against methicillin-resistant Staphylococcus aureus USA300 assessed as cefoxitin MIC at 50 uM after 18 hrs by CLSI protocol based broth microdilution assay
Staphylococcus aureus [4] = assay: Potentiation of ampicillin induced antibacterial activity against methicillin-resistant Staphylococcus aureus COL assessed as ampicillin MIC at 50 uM after 18 hrs by CLSI protocol based broth microdilution assay
Staphylococcus aureus [5] = assay: Potentiation of methicillin induced antibacterial activity against methicillin-resistant Staphylococcus aureus COL assessed as methicillin MIC at 50 uM after 18 hrs by CLSI protocol based broth microdilution assay
Staphylococcus aureus [6] = assay: Potentiation of cefoxitin induced antibacterial activity against methicillin-resistant Staphylococcus aureus COL assessed as cefoxitin MIC at 50 uM after 18 hrs by CLSI protocol based broth microdilution assay
Staphylococcus aureus [7] = assay: Potentiation of cefoxitin induced antibacterial activity against methicillin-resistant Staphylococcus aureus ATCC 43300 assessed as fold change in cefoxitin MIC at 50 uM after 18 hrs by CLSI protocol based broth microdilution assay
Staphylococcus aureus [8] = assay: Potentiation of ampicillin induced antibacterial activity against methicillin-resistant Staphylococcus aureus USA100 assessed as fold change in ampicillin MIC at 50 uM after 18 hrs by CLSI protocol based broth microdilution assay
Staphylococcus aureus [9] = assay: Potentiation of methicillin induced antibacterial activity against methicillin-resistant Staphylococcus aureus USA100 assessed as fold change in methicillin MIC at 50 uM after 18 hrs by CLSI protocol based broth microdilution assay
Staphylococcus aureus [10] = assay: Potentiation of ceftazidime induced antibacterial activity against methicillin-resistant Staphylococcus aureus COL assessed as fold change in ceftazidime MIC at 50 uM after 18 hrs by CLSI protocol based broth microdilution assay
Staphylococcus aureus [11] = assay: Potentiation of methicillin induced antibacterial activity against methicillin-resistant Staphylococcus aureus ATCC 43300 assessed as fold change in methicillin MIC at 25 uM after 18 hrs by CLSI protocol based broth microdilution assay
Staphylococcus aureus [12] = assay: Potentiation of cefoxitin induced antibacterial activity against methicillin-resistant Staphylococcus aureus ATCC 43300 assessed as fold change in cefoxitin MIC at 25 uM after 18 hrs by CLSI protocol based broth microdilution assay
Staphylococcus aureus [13] = assay: Potentiation of ampicillin induced antibacterial activity against methicillin-resistant Staphylococcus aureus USA100 assessed as fold change in ampicillin MIC at 25 uM after 18 hrs by CLSI protocol based broth microdilution assay
Staphylococcus aureus [14] = assay: Potentiation of methicillin induced antibacterial activity against methicillin-resistant Staphylococcus aureus USA100 assessed as fold change in methicillin MIC at 25 uM after 18 hrs by CLSI protocol based broth microdilution assay
Staphylococcus aureus [15] = assay: Potentiation of ceftazidime induced antibacterial activity against methicillin-resistant Staphylococcus aureus USA100 assessed as fold change in ceftazidime MIC at 25 uM after 18 hrs by CLSI protocol based broth microdilution assay
Staphylococcus aureus [16] = assay: Potentiation of ceftazidime induced antibacterial activity against methicillin-resistant Staphylococcus aureus USA300 assessed as fold change in ceftazidime MIC at 25 uM after 18 hrs by CLSI protocol based broth microdilution assay
Staphylococcus aureus [17] = assay: Potentiation of cefoxitin induced antibacterial activity against methicillin-resistant Staphylococcus aureus COL assessed as fold change in cefoxitin MIC at 25 uM after 18 hrs by CLSI protocol based broth microdilution assay
Staphylococcus aureus [18] = assay: Potentiation of oxacillin induced antibacterial activity against methicillin-resistant Staphylococcus aureus assessed as fold decrease in blaZ gene expression at 25 uM by RT-qPCR analysis
Outline: (§1)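 Fold dampening is the relative mRNA level of the gene, normalised to 16S rRNA, in oxacillin-treated cells divided by that in cells cotreated with oxacillin plus carbazole. Carbazole was used at 25 or 50 μM, as given in each line.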

Staphylococcus aureus [19] = assay: Potentiation of oxacillin induced antibacterial activity against methicillin-resistant Staphylococcus aureus assessed as fold decrease in blaI gene expression at 25 uM by RT-qPCR analysis; outline: as §1
Staphylococcus aureus [20] = assay: Potentiation of oxacillin induced antibacterial activity against methicillin-resistant Staphylococcus aureus assessed as fold decrease in mecA gene expression at 25 uM by RT-qPCR analysis; outline: as §1
Staphylococcus aureus [21] = assay: Potentiation of oxacillin induced antibacterial activity against methicillin-resistant Staphylococcus aureus assessed as fold decrease in mecI gene expression at 25 uM by RT-qPCR analysis; outline: as §1
Staphylococcus aureus [22] = assay: Potentiation of ceftazidime induced antibacterial activity against methicillin-resistant Staphylococcus aureus ATCC 43300 assessed as ceftazidime MIC at 25 uM after 18 hrs by CLSI protocol based broth microdilution assay
Staphylococcus aureus [23] = assay: Potentiation of oxacillin induced antibacterial activity against methicillin-resistant Staphylococcus aureus COL assessed as oxacillin MIC at 25 uM after 18 hrs by CLSI protocol based broth microdilution assay
Staphylococcus aureus [24] = assay: Potentiation of ampicillin induced antibacterial activity against methicillin-resistant Staphylococcus aureus USA300 assessed as ampicillin MIC at 25 uM after 18 hrs by CLSI protocol based broth microdilution assay
Staphylococcus aureus [25] = assay: Potentiation of ceftazidime induced antibacterial activity against methicillin-resistant Staphylococcus aureus USA300 assessed as ceftazidime MIC at 25 uM after 18 hrs by CLSI protocol based broth microdilution assay
Staphylococcus aureus [26] = assay: Potentiation of ceftazidime induced antibacterial activity against methicillin-resistant Staphylococcus aureus COL assessed as ceftazidime MIC at 25 uM after 18 hrs by CLSI protocol based broth microdilution assay
Staphylococcus aureus [27] = assay: Potentiation of cefoxitin induced antibacterial activity against methicillin-resistant Staphylococcus aureus COL assessed as cefoxitin MIC at 25 uM after 18 hrs by CLSI protocol based broth microdilution assay
Staphylococcus aureus [28] = assay: Potentiation of oxacillin induced antibacterial activity against methicillin-resistant Staphylococcus aureus USA300 assessed as fold change in oxacillin MIC at 25 uM after 18 hrs by CLSI protocol based broth microdilution assay
Staphylococcus aureus [29] = assay: Potentiation of oxacillin induced antibacterial activity against methicillin-resistant Staphylococcus aureus USA300 harboring stk1 deletion mutant co-transfected with a plasmid bearing stk1 assessed as oxacillin MIC at 25 uM after 18 hrs by CLSI protocol based broth microdilution assay
Staphylococcus aureus [30] = assay: Upregulation of mecA gene expression in methicillin-resistant Staphylococcus aureus COL at 25 uM by RT-PCR method
Staphylococcus aureus [31] = assay: Upregulation of mecA gene expression in methicillin-resistant Staphylococcus aureus ATCC 43300 at 50 uM by RT-PCR method
Staphylococcus aureus [32] = assay: Potentiation of oxacillin induced antibacterial activity against methicillin-resistant Staphylococcus aureus assessed as fold decrease in mecI gene expression at 50 uM by RT-qPCR analysis; outline: as §1
Staphylococcus aureus [33] = assay: Upregulation of mecA gene expression in methicillin-resistant Staphylococcus aureus USA100 at 50 uM by RT-PCR method

## Brc1ccc2[nH]c3ccc(Br)cc3c2c1
Staphylococcus aureus [1]
  MIC: 2 µg/mL
Staphylococcus aureus [2]
  MIC: 32 µg/mL
Staphylococcus aureus [3]
  MIC: 64 µg/mL
Staphylococcus aureus [4]
  MIC: 8 µg/mL
Staphylococcus aureus [5]
  MIC: 1020 µg/mL
Staphylococcus aureus [6]
  MIC: 512 µg/mL
Staphylococcus aureus [7]
  fold change (FC): 2
Staphylococcus aureus [8]
  fold change (FC): 1
Staphylococcus aureus [9]
  fold change (FC): 16
Staphylococcus aureus [10]
  fold change (FC): 1

## Brc1cccc2[nH]c3ccccc3c12
Staphylococcus aureus [11]
  fold change (FC): 1
Staphylococcus aureus [12]
  fold change (FC): 4
Staphylococcus aureus [13]
  fold change (FC): 4
Staphylococcus aureus [14]
  fold change (FC): 16
Staphylococcus aureus [15]
  fold change (FC): 1
Staphylococcus aureus [16]
  fold change (FC): 1
Staphylococcus aureus [17]
  fold change (FC): 1
Staphylococcus aureus [18]
  fold change (FC): 8.06
Staphylococcus aureus [19]
  fold change (FC): 4.65
Staphylococcus aureus [20]
  fold change (FC): 4
Staphylococcus aureus [21]
  fold change (FC): 1.28
Staphylococcus aureus [22]
  MIC: 64 µg/mL
Staphylococcus aureus [23]
  MIC: 512 µg/mL
Staphylococcus aureus [24]
  MIC: 2 µg/mL
Staphylococcus aureus [25]
  MIC: 256 µg/mL
Staphylococcus aureus [26]
  MIC: 1020 µg/mL
Staphylococcus aureus [27]
  MIC: 256 µg/mL
Staphylococcus aureus [28]
  fold change (FC): 4
Staphylococcus aureus [29]
  MIC: 0.5 µg/mL
Staphylococcus aureus [30]
  Activity: inactive

## Brc1cccc2c1[nH]c1ccccc12
Staphylococcus aureus [31]
  Activity: inactive
Staphylococcus aureus [1]
  MIC: 4 µg/mL
Staphylococcus aureus [2]
  MIC: 16 µg/mL
Staphylococcus aureus [3]
  MIC: 16 µg/mL
Staphylococcus aureus [4]
  MIC: 16 µg/mL
Staphylococcus aureus [5]
  MIC: 1020 µg/mL
Staphylococcus aureus [6]
  MIC: 256 µg/mL
Staphylococcus aureus [7]
  fold change (FC): 4
Staphylococcus aureus [8]
  fold change (FC): 4
Staphylococcus aureus [9]
  fold change (FC): 64
Staphylococcus aureus [10]
  fold change (FC): 1
Staphylococcus aureus [32]
  fold change (FC): 0.67
Staphylococcus aureus [33]
  Activity: inactive
